Results on four molecules are retold here after ChEMBL document CHEMBL1629494, “New amino acid esters of salicylanilides active against MDR-TB and other microbes” (Eur J Med Chem, 2010).

What all share (assay type): functional
For assay [1], the system named is Mycobacterium tuberculosis. In words: Antimycobacterial activity against multidrug-resistant Mycobacterium tuberculosis 9449/2007 after 21 days by micromethod. As to conditions: 9449/2007, 504 h. The gist of the method:
(§1)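 MDR M. tuberculosis strains, all resistant to INH, RIF, rifabutine and streptomycin (9449/2007 to these four). Micromethod with compounds added as DMSO solutions in a twofold series from 1000 μmol/L downward; lowest level used 1 μmol/L. Incubated at 37 °C and read at 14 and 21 days; MIC is the lowest concentration giving growth inhibition.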

The test system of assay [2] is Mycobacterium tuberculosis. Briefly: Antimycobacterial activity against extensively drug resistant Mycobacterium tuberculosis Praha 131 after 14 days by micromethod. Conditions: Praha 131, 336 h. The gist of the method: (§2)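 Clinical MDR/XDR M. tuberculosis strains, all resistant to INH, RIF, rifabutine and streptomycin, some with further resistances. Tested by the MIC micromethod across a concentration series descending from 1000.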

For assay [3], the system named is Mycobacterium tuberculosis. Briefly: Antimycobacterial activity against multidrug-resistant Mycobacterium tuberculosis 362/1998 after 21 days by micromethod. Conditions: 362/1998, 504 h. In outline: as §2
A short description of assay [4]: Selectivity index, ratio of IC50 for human PBMC to MIC for multidrug-resistant Mycobacterium tuberculosis 362/1998. In outline: (§3)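 SI = PBMC IC50 (MTT cytotoxicity) divided by the MIC against the named M. tuberculosis strain. MIC taken after 14 days of incubation at 37 °C by the micromethod.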
The test system of assay [5] is Mycobacterium tuberculosis. Briefly: Antimycobacterial activity against multidrug-resistant Mycobacterium tuberculosis 9449/2007 after 14 days by micromethod. As to conditions: 9449/2007, 336 h. The gist of the method:
as §1

Assay [6] concerns Mycobacterium tuberculosis. In words: Antimycobacterial activity against multidrug-resistant Mycobacterium tuberculosis 53/2009 after 14 days by micromethod. Conditions: 53/2009, 336 h. The gist of the method: as §2
Assay [7] relates to Mycobacterium tuberculosis. Briefly: Antimycobacterial activity against multidrug-resistant Mycobacterium tuberculosis 362/1998 after 14 days by micromethod. Conditions: 362/199, 336 h. In outline: as §2
For assay [8], the system named is Mycobacterium tuberculosis. Briefly: Antimycobacterial activity against multidrug-resistant Mycobacterium tuberculosis 53/2009 after 21 days by micromethod. As to conditions: 53/2009, 504 h. In outline:
as §1

Assay [9] is described as follows: Selectivity index, ratio of IC50 for human PBMC to MIC for multidrug-resistant Mycobacterium tuberculosis 357/2005. In outline:
as §3

Assay [10] deals with Mycobacterium tuberculosis. Briefly: Antimycobacterial activity against multidrug-resistant Mycobacterium tuberculosis 357/2005 after 21 days by micromethod. Conditions: 357/2005, 504 h. The gist of the method: as §2
In assay [11] the test system is Mycobacterium tuberculosis. Briefly: Antimycobacterial activity against extensively drug resistant Mycobacterium tuberculosis Praha 1 after 14 days by micromethod. Conditions: Praha 1, 336 h. The gist of the method:
as §2

The nature of assay [12]: Selectivity index, ratio of IC50 for human PBMC to MIC for multidrug-resistant Mycobacterium tuberculosis 9449/2007. In outline: as §3
Assay [13] is described as follows: Selectivity index, ratio of IC50 for human PBMC to MIC for multidrug-resistant Mycobacterium tuberculosis 53/2009. The gist of the method: as §3
The subject of assay [14] is Mycobacterium tuberculosis. In words: Antimycobacterial activity against multidrug-resistant Mycobacterium tuberculosis 357/2005 after 14 days by micromethod. As to conditions: 357/2005, 336 h. The gist of the method:
as §2

The subject of assay [15] is Mycobacterium tuberculosis. Briefly: Antimycobacterial activity against extensively drug resistant Mycobacterium tuberculosis Praha 1 after 21 days by micromethod. As to conditions: Praha 1, 504 h. In outline: as §2
In assay [16] the test system is Mycobacterium tuberculosis. In words: Antimycobacterial activity against extensively drug resistant Mycobacterium tuberculosis Praha 131 after 21 days by micromethod. As to conditions: Praha 131, 504 h. The gist of the method: as §2

≈ marks a conversion by molar mass, not a printed value.

Consider `CC(=O)N[C@@H](Cc1ccccc1)C(=O)Oc1ccc(Cl)cc1C(=O)Nc1ccc(Cl)c(Cl)c1`, for which the minimum inhibitory concentration (MIC) (commonly the smallest concentration in the dilution series that meets the test's criterion for growth inhibition) is 4 µM (≈ 2.02 µg/mL) in [1]; 2 µM (≈ 1.01 µg/mL) in assay [2]; 2 µM (≈ 1.01 µg/mL) in [3]; 2 µM (≈ 1.01 µg/mL) in [5]; 1 µM (≈ 0.506 µg/mL) in [6]; 1 µM (≈ 0.506 µg/mL) in [7]. The MIC in assay [8] amounted to 2 µM (≈ 1.01 µg/mL); in [10], 2 µM (≈ 1.01 µg/mL); in assay [11], 1 µM (≈ 0.506 µg/mL); in assay [14], 2 µM (≈ 1.01 µg/mL); in assay [15], 2 µM (≈ 1.01 µg/mL); in assay [16], 2 µM (≈ 1.01 µg/mL). The “Selectivity Index” value in assay [4], in [9], in assay [12] and in [13] was 22 throughout.
For `CC(=O)N[C@@H](Cc1ccccc1)C(=O)Oc1ccc(Cl)cc1C(=O)Nc1ccc(C(F)(F)F)cc1`, the minimal inhibitory concentration (MIC) amounted to 2 µM (≈ 1.01 µg/mL) in [1]; 1 µM (≈ 0.505 µg/mL) in assay [2]; 1 µM (≈ 0.505 µg/mL) in assay [3]; 2 µM (≈ 1.01 µg/mL) in [5]; 1 µM (≈ 0.505 µg/mL) in assay [6]; 1 µM (≈ 0.505 µg/mL) in [7]. Besides, the minimal inhibitory concentration (MIC) in assay [8] stood at 1 µM (≈ 0.505 µg/mL); in assay [10], 2 µM (≈ 1.01 µg/mL); in [11] it was 1 µM (≈ 0.505 µg/mL); in [14], 1 µM (≈ 0.505 µg/mL); in assay [15], 2 µM (≈ 1.01 µg/mL); in assay [16] it was 2 µM (≈ 1.01 µg/mL). Further, the “Selectivity Index” value in assay [4], in [9], in assay [12] and in [13] was 6.1 throughout.
With `CC(=O)N[C@@H](Cc1ccccc1)C(=O)Oc1ccc(Br)cc1C(=O)Nc1ccc(C(F)(F)F)cc1`, the MIC turned out to be 2 µM (≈ 1.1 µg/mL) in [1]; 2 µM (≈ 1.1 µg/mL) in assay [2]; 1 µM (≈ 0.549 µg/mL) in assay [3]; 1 µM (≈ 0.549 µg/mL) in assay [5]; 1 µM (≈ 0.549 µg/mL) in assay [6]; 1 µM (≈ 0.549 µg/mL) in [7]. In addition, the MIC in assay [8] was 2 µM (≈ 1.1 µg/mL); in assay [10], 2 µM (≈ 1.1 µg/mL); in assay [11], 1 µM (≈ 0.549 µg/mL); in assay [14] it was 2 µM (≈ 1.1 µg/mL); in assay [15] it was 2 µM (≈ 1.1 µg/mL); in [16] it was 2 µM (≈ 1.1 µg/mL). The “Selectivity Index” value in assay [4], in assay [9], in assay [12] and in assay [13] was 24.1 throughout.
For the molecule `NNC(=O)c1ccncc1` [ISONIAZID], the MIC is 58.3 µM (≈ 8 µg/mL) in assay [1]; 14.6 µM (≈ 2 µg/mL) in assay [2]; 14.6 µM (≈ 2 µg/mL) in assay [3]; 58.3 µM (≈ 8 µg/mL) in assay [5]; 14.6 µM (≈ 2 µg/mL) in [6]; 14.6 µM (≈ 2 µg/mL) in [7]. In addition, the minimum inhibitory concentration (MIC) in assay [8], in [10], in assay [11], in assay [14], in [15] and in assay [16] was 14.6 µM (≈ 2 µg/mL) in each case.
